A selection: hits, their analogues and other compounds. The true share with any hit is near 3.7%.
Kir21 inh: inhibitors of mouse Kir2.1 inward-rectifier potassium channel | Inward rectifier potassium channel 2 (Mus musculus), P35561 | HEK293-Kir2.1, FluxOR thallium flux fluorescence; stronger effect = lower value | B-score at 10 µM | actives 0.85% (n = 310,000);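 active = fluorescence ratio B-score at or below minus 3 SD of library scores, with starting-brightness B-score within 2 SD, cut at about -4.2 in these data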;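 note: channel flux triggered by added potassium and thallium sulfate stimulus; B-score of peak minus minimum fluorescence over baseline after thallium stimulus; more negative B-score means stronger Kir2.1 block with less thallium influx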
hERG rescue: hERG rescue from dofetilide block, primary screen, cell-based, CHO-hERG, FluxOR thallium flux, dofetilide IC70; dofetilide IC70 present; activation (rescue from dofetilide block), less the hit threshold, % at 10 µM; actives 0.51% (n = 310,000); AID 1511, 2009;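 active = activation above the mean of controls blocked by dofetilide plus 5 SD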;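 note: thallium influx through hERG after potassium depolarization seen as dye fluorescence rise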
KCNQ1 inh: inhibitors of human KCNQ1 channel, primary screen, cell-based, thallium flux, high-throughput. Potassium voltage-gated channel subfamily KQT member 1 (Homo sapiens), P51787. CHO-K1 KCNQ1, FluxOR thallium flux fluorescence; stronger effect = higher value. B-score at 10 µM. actives 1.3% (n = 310,000). AID 2642, 2010;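 active = compounds whose thallium flux B-score, printed positive for inhibition, exceeds three library SD while starting fluorescence stays within three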;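 note: channel opened by potassium depolarization with thallium stimulus after 20 min compound exposure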
KCNK3 inh: human KCNK3 channel inhibitors, primary screen, CHO cells, FluxOR thallium flux, B-score; B-score at 10 µM; FluxOR fluorescence; stronger effect = lower value; actives 0.84% (n = 340,000);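 active = B-score under library mean minus 4 SD, starting fluorescence ratio at most library mean plus 5 SD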;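 note: more negative B-score means stronger inhibition of thallium flux through KCNK3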
Target sequence (O14649 whole entry, looked up): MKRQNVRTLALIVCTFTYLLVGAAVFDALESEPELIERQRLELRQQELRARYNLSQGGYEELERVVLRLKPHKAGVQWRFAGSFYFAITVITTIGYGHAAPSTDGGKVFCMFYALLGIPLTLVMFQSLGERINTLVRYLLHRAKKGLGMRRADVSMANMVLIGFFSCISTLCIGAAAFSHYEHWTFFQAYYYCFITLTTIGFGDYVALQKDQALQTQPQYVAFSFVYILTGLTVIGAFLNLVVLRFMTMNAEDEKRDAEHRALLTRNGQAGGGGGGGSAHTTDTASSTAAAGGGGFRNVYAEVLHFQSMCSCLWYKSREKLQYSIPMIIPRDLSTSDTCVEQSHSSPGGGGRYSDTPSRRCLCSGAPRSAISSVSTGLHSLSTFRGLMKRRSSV
KCNQ1 pot: potentiators or activators of KCNQ1 channel, primary screen, cell-based, thallium flux, high-throughput; Potassium voltage-gated channel subfamily KQT member 1 (Homo sapiens), P51787; CHO-K1 KCNQ1, thallium flux FluxOR fluorescence; stronger effect = higher value; B-score at 10 µM; actives 0.35% (n = 310,000); AID 2648, 2010;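 active = fluorescence ratio B-score, a plate-corrected score, at least three library SD, with initial intensity B-score within 5 SD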
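Test system: CHO-K1 cells stably expressing KCNQ1 / Medium: assay buffer / Also added: depolarizing K+/Tl+ stimulus, K2SO4 and Tl2SO4 each 12.5 mM in 5x stock / Incubation: 90 min dye loading and 20 min compound exposure, both at room temperature / Signal: thallium influx via FluxOR fluorescence, kinetic imaging / Evaluation: B score of baseline-normalized fluorescence ratio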
KCNK9 block: KCNK9 potassium channel inhibitors, primary screen, HEK293 cells, thallium flux. AID 488922, 2010. B-score at 10 µM. FluxOR thallium flux fluorescence; stronger effect = lower value. Potassium channel subfamily K member 9 (Homo sapiens), Q9NPC2. actives 1.2% (n = 310,000);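 active = ratio B-score over 3 SD below the library mean, with starting fluorescence within 5 SD of its mean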;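 note: negative B-score means less thallium flux so channel inhibition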
The depositor's hits bear a star; i = inactive; / = no result given.

SMILES	Kir21 inh	hERG rescue	KCNQ1 inh	KCNK3 inh	KCNQ1 pot	KCNK9 block
CCN(CC(=O)Nc1c(F)cccc1F)C(=O)C1COc2ccccc2O1 (stereo not drawn)	/	/	/	i	/	/
O=C(NC1CCN(Cc2ccc3ccccc3c2)CC1)c1ccccc1	-1.1	-10	i	i	i	i
Cc1cc(C(=O)NCc2csc(-c3ccccc3)n2)no1	1.4	-7	i	i	i	i
CCOc1ccc(NC(=O)CN(C)C(=O)CCc2ccccc2Cl)cc1OCC	0.24	-22	i	i	i	i
CCOC(=O)c1c(C)[nH]c(C)c1C(=O)COC(=O)c1c(OC)cccc1OC	0.54	-8	i	i	i	i
Cc1sc(NC(=O)CCl)c(C(=O)c2ccccc2)c1C	2.3	-5	i	i	i	i
O=C(Nc1cccc(C(F)(F)F)c1)c1sc(Cl)nc1C(F)(F)F	0.01	-13	i	i	i	i
Cc1ccc(-c2nc(C#N)c(N3CCCCC3)o2)cc1	0.01	-3	i	i	i	i
CCN1CC(c2ccccc2)C(c2ccc(Cl)cc2)=N1 (stereo not drawn)	-1.5	-3	i	i	i	-7*
O=C1CCCCC1C(Nc1ccc(Cl)cc1)c1ccccc1 (stereo not drawn)	0.7	-8	i	i	i	i
CC(=O)N/N=c1\sc2ccccc2n1C	-0.55	-13	i	i	i	i
CCC1(CC)NC(=O)N(CC(=O)Nc2ccc(C)cc2C)C1=O	/	/	/	i	/	/
CNC(=O)CN(c1cccc2ccccc12)S(C)(=O)=O	0.27	7.0*	i	i	i	i
CCOc1cc(CNCCO)cc(Br)c1OCc1cccs1	-13*	-9	i	i	i	i
NC(=O)CCN1CCN(CCOC2Cc3cc(Cl)ccc3Sc3ccccc32)CC1 (stereo not drawn)	-6.4*	-11	i	i	i	i
O=C(Nc1ccc(Br)cc1)c1cccc2c1C(=O)N(C1CCCCC1)C2	0.42	-9	i	i	i	i
O=C(CSc1nnc(SCc2ccccc2)s1)N/N=C/C=C/c1ccccc1[N+](=O)[O-]	-1.1	-13	i	i	i	-7.8*
CN1CCN(Cc2nc3c(c(=O)n(C)c(=O)n3C)n2CCCc2ccccc2)CC1	-0.91	-14	i	i	i	i
COc1cc(/C=C2\SC(=S)N(C(Cc3ccccc3)C(=O)O)C2=O)ccc1O (stereo not drawn)	-4.5*	-20	i	i	i	i
OCCN1CCN(CC(O)COc2ccc(C34CC5CC(CC(C5)C3)C4)cc2)CC1 (stereo not drawn)	-4.4*	-21	i	i	i	i
CCN(CC)c1ccc(/C=C(/C#N)c2nc3ccc(C)cc3[nH]2)c(OC(C)C)c1	-1.7	-38	9*	i	i	i
CC(C)(C)c1ccc(/C=C2\Oc3cc(O)ccc3C2=O)cc1	0.18	-3	i	i	i	i
Cc1cccc(NCCC(=O)c2ccc([N+](=O)[O-])cc2)c1C	0.03	4.7*	i	i	i	i
O=C(COC(=O)C1CCCCC1)Nc1cc([N+](=O)[O-])ccc1F	0.74	-17	i	i	i	i
CCCCN1C(=S)NC[C@@H]1c1ccccc1	-0.49	-6	i	i	i	i
O=C(Nc1nc(-c2ccccc2)cs1)c1ccc(N2CCOCC2)c([N+](=O)[O-])c1	-1.5	-10	7*	i	i	i
CN(C)CCCn1c(SCC(=O)N2c3ccccc3Sc3ccccc32)nc2ccccc2c1=O	-5.2*	-24	i	i	i	i
Cc1cccc(Cn2c(C(=O)OC(C)C)cc3c2ccn3C)c1	-0.39	-17	6*	i	i	i
CCOC(=O)c1nnn(-c2nonc2N)c1-c1ccc(F)cc1	-0.05	-2	i	i	i	i

Screening data as filed in PubChem.
